IC50, Activity and half-life data for 15 compounds are collected here from ChEMBL document CHEMBL4261493, “Development of novel β-carboline-based hydroxamate derivatives as HDAC inhibitors with DNA damage and apoptosis inducing abilities” (Medchemcomm, 2017).

Active and inactive are the calls of the source. The calls are words filed in the database; no cut-off is given here. Some results are limits rather than exact numbers.

In one series the test system is SMMC-7721. Nature of the series: Antiproliferative activity against human SMMC7721 cells after 48 hrs by MTT assay. The format is functional, cell-based. Particulars: SMMC-7721, 48 h. On the technique in general: Tetrazolium dyes change colour on reduction, which living cells bring about.
The test system of the next series is HCT-116. Nature of the series: Antiproliferative activity against human HCT116 cells after 48 hrs by MTT assay. Particulars: HCT-116, 48 h. The format is functional, cell-based.
The next series has as its system LoVo. The experiment in a line: Antiproliferative activity against human LoVo cells after 48 hrs by MTT assay. The format is functional, cell-based.
Series [1] concerns HepG2. Nature of the series: Antiproliferative activity against human HepG2 cells after 48 hrs by MTT assay. The series is classed as functional, cell-based. As to conditions: HepG2, 48 h.
The target in a further series is Histone deacetylase. Nature of the series: Inhibition of HDAC in human HeLa nuclear extract using Boc-Lys(acetyl)-AMC as substrate measured after 60 mins by fluorescence assay. The format is protein assay.
Series [2] concerns Calf thymus DNA. The experiment in a line: Binding affinity to calf thymus DNA assessed as maximum absorption wavelength by UV-Vis spectroscopic titration method. The series is classed as nucleic-acid assay. Particulars: Bos taurus.
In series [3] the test system is HepG2. Nature of the series: Induction of apoptosis in human HepG2 cells at 5 uM after 48 hrs by Annexin-V FITC/propidium iodide staining based flow cytometry relative to control. The series is classed as functional. The method, boiled down:
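HepG2 cells treated for 48 h with vehicle, compound at 1.0, 2.0 or 4.0 μM, or SAHA at 5.0 μM. Cells stained with FITC-annexin V/PI and analysed by flow cytometry. Percentage of apoptotic cells reported as mean ± SD of three independent experiments; significance tested versus control.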

Series [4] relates to Calf thymus DNA. Nature of the series: Binding affinity to calf thymus DNA assessed as decrease in maximum absorption wavelength by UV-Vis spectroscopic titration method. The series is classed as nucleic-acid assay. Particulars: Bos taurus.
The nature of series [5]: Half life in rat liver microsomes at 5 uM in presence of NADPH by LC-MS analysis.
For series [6], the system named is HepG2. The experiment in a line: Induction of apoptosis in human HepG2 cells assessed as increase in cleaved caspase3 expression at 5 uM after 48 hrs by Western blot analysis. The format is functional, cell-based. A digest of the protocol:
(§1)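 Sub-confluent HepG2 cells incubated with or without compound (1.0–4.0 μM) or SAHA (5.0 μM) for 48 h. Lysates immunoblotted for Bax, Bcl-2, cleaved caspase-3 and PARP, with β-actin as internal control. Densitometric scanning gave levels relative to β-actin, as mean ± SD of three separate experiments.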
On the technique in general: In western blotting, separated proteins are transferred to a membrane and probed.

Series [7] deals with HepG2. Nature of the series: Induction of apoptosis in human HepG2 cells assessed as increase in cleaved PARP expression at 5 uM after 48 hrs by Western blot analysis. The format is functional, cell-based. The method, boiled down:
as §1

As to `COc1ccc(-c2nc(C(=O)N(C)Cc3ccc(C(=O)NO)cc3)cc3c2[nH]c2ccccc23)cc1`, the IC50 with SMMC-7721 is > 12.5 µM; with HCT-116, 9.76 µM; with LoVo, > 12.5 µM; in the series with HepG2 [1], 10.5 µM; on Histone deacetylase, 0.96 µM.

As for `CCN(Cc1ccc(C(=O)NO)cc1)C(=O)c1cc2c(cn1)[nH]c1ccccc12`, the IC50 is > 12.5 µM with SMMC-7721, > 12.5 µM with HCT-116, > 12.5 µM in the series with HepG2 [1] and 4.78 µM at Histone deacetylase.

Regarding `COc1ccc2c(c1)[nH]c1c(C)nccc12` [HARMINE], in the series with Calf thymus DNA [2], the Activity amounted to 320 nm. Further, the IC50 at Histone deacetylase is > 10 µM.

In the case of `CCCN(Cc1ccc(C(=O)NO)cc1)C(=O)c1cc2c([nH]c3ccccc32)c(-c2cccc(OC)c2)n1`, the IC50 with SMMC-7721 worked out at 4.12 µM; in the series with HCT-116, 2.96 µM; in the series with LoVo it was 5.31 µM; in the series with HepG2 [1], 3.64 µM; against Histone deacetylase, 0.23 µM.

Turning to `O=C(CCCCCCC(=O)Nc1ccccc1)NO` [VORINOSTAT], the Activity in the series on HepG2 [3] is recorded as 34.5%. For the same compound, the result with Calf thymus DNA [4] was inactive. Further, the half-life at 5 µM in [5] was found to be 44 min. For the same compound, the result in the series with HepG2 [6] and in the series on HepG2 [7] was Active.

Consider `CCCCN(Cc1ccc(C(=O)NO)cc1)C(=O)c1cc2c([nH]c3ccccc32)c(C)n1`, for which the IC50 is > 12.5 µM with SMMC-7721; > 12.5 µM with HCT-116; > 12.5 µM in the series with LoVo; 11.7 µM in the series on HepG2 [1]; 0.93 µM against Histone deacetylase.

Regarding `CCCN(Cc1ccc(C(=O)NO)cc1)C(=O)c1cc2c([nH]c3ccccc32)c(C)n1`, the IC50 in the series with SMMC-7721 is 11.6 µM; in the series on HCT-116, 10.5 µM; in the series with LoVo, > 12.5 µM; in the series on HepG2 [1], 9.83 µM; at Histone deacetylase it was 0.85 µM.

On to `CCCCN(Cc1ccc(C(=O)NO)cc1)C(=O)c1cc2c([nH]c3ccccc32)c(-c2ccc(OC)cc2)n1`, for which the IC50 in the series with SMMC-7721 came out at 5.25 µM; in the series with HCT-116 it was 3.02 µM; in the series on LoVo, 4.76 µM; in the series with HepG2 [1], 3.37 µM; against Histone deacetylase, 0.34 µM.

`CCN(Cc1ccc(C(=O)NO)cc1)C(=O)c1cc2c([nH]c3ccccc32)c(C)n1`: the IC50 in the series on SMMC-7721 was > 12.5 µM; in the series with HCT-116 it was > 12.5 µM; in the series on LoVo, > 12.5 µM; in the series on HepG2 [1], > 12.5 µM; on Histone deacetylase it was 1.75 µM.

Regarding `CN(Cc1ccc(C(=O)NO)cc1)C(=O)c1cc2c(cn1)[nH]c1ccccc12`, the IC50 in the series on SMMC-7721 was > 12.5 µM; with HCT-116, > 12.5 µM; in the series with HepG2 [1] it was > 12.5 µM; against Histone deacetylase, 5.63 µM.

Consider `CCCN(Cc1ccc(C(=O)NO)cc1)C(=O)c1cc2c(cn1)[nH]c1ccccc12`, for which the IC50 with SMMC-7721 is > 12.5 µM; with HCT-116, > 12.5 µM; with HepG2 [1], > 12.5 µM; at Histone deacetylase, 2.82 µM.

For the compound `CCN(Cc1ccc(C(=O)NO)cc1)C(=O)c1cc2c([nH]c3ccccc32)c(-c2ccc(OC)cc2)n1`, the concentration for half-maximal inhibition (IC50) was 10.3 µM in the series on SMMC-7721; 6.07 µM in the series with HCT-116; 9.24 µM with LoVo; 8.34 µM with HepG2 [1]; 0.83 µM against Histone deacetylase.

Consider `Cc1nc(C(=O)N(C)Cc2ccc(C(=O)NO)cc2)cc2c1[nH]c1ccccc12`, for which the IC50 was > 12.5 µM with SMMC-7721; > 12.5 µM with HCT-116; > 12.5 µM with LoVo; > 12.5 µM in the series with HepG2 [1]; 3.06 µM against Histone deacetylase.

For `CCCCN(Cc1ccc(C(=O)NO)cc1)C(=O)c1cc2c([nH]c3ccccc32)c(-c2cccc(OC)c2)n1`, the IC50 was 5.75 µM in the series on SMMC-7721; 4.32 µM with HCT-116; 7.63 µM in the series with LoVo; 5.16 µM with HepG2 [1]; 0.37 µM against Histone deacetylase.

For the compound `CCCCN(Cc1ccc(C(=O)NO)cc1)C(=O)c1cc2c(cn1)[nH]c1ccccc12`, the IC50 with SMMC-7721 is > 12.5 µM; with HCT-116 it was > 12.5 µM; with HepG2 [1], > 12.5 µM; against Histone deacetylase, 2.69 µM.

As usually defined, the IC50 is the concentration that gives 50% inhibition. For orientation: half-life means the time in which the quantity being followed falls by half.
